Data set [1] in a line: Drug metabolism in cynomolgus monkey liver microsomes assessed as (24S,25)-epoxydamma-rane-12,20-diol-3-beta-D-glucopyranoside formation at 10 uM after 1 hr by LC/MS analysis in presence of GSH. It is filed as ADME, Macaca fascicularis. Summed up:
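Male cynomolgus monkey liver microsomes (1 mg/ml) with 10 µM Rh2, 2 mM GSH and 2 mM NADPH in 100 mM potassium phosphate pH 7.4, 37°C, 60 min after 3 min preincubation; microsomes start reaction; ice-cold acetonitrile stop; no-NADPH controls; duplicates; LC/ion-trap MSn detection.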
In general terms: Liver microsomes are vesicles of endoplasmic reticulum, rich in cytochrome P450 enzymes.

For the next data set, the target named is T1, Cytochrome P450 1A2 (Homo sapiens, UniProt P05177).
T1 sequence (P05177 whole entry): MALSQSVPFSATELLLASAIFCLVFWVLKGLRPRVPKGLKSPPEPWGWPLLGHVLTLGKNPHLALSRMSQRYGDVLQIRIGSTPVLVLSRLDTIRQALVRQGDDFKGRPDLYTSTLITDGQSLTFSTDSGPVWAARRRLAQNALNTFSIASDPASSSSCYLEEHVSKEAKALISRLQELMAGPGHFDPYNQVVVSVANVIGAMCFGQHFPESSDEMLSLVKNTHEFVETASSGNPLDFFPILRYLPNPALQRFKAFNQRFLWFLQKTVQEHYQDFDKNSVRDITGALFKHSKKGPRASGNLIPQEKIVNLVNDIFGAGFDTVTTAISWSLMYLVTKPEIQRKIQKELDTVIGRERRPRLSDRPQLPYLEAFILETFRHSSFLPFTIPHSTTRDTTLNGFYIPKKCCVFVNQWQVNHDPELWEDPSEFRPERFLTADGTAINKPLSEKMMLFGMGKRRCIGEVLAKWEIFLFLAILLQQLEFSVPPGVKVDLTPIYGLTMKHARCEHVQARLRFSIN
Briefly: Drug metabolism in human recombinant CYP1A2 mediated oxidative metabolism at 10 uM. The note with it: recombinant enzyme. The format is ADME. In outline: (§1)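 Recombinant human P450 at 50 nM incubated with 10 µM Rh2 and 2 mM NADPH in 100 mM potassium phosphate pH 7.4, 37°C, 60 min; ice-cold acetonitrile stop; duplicates; metabolites detected by LC/ion-trap MSn.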

The target in a further data set is Cytochrome P450 2C9 (Homo sapiens, UniProt P11712). The data set can be described thus: Drug metabolism in human recombinant CYP2C9 mediated oxidative metabolism at 10 uM. It is filed as ADME. The note with it: recombinant enzyme. Summed up: as §1
Data set [2] can be described thus: Drug excretion in rat feces at 50 mg/kg, po. The format is ADME, organism-based. The arrangement: dose 50 mg/kg, route oral. The settings on record: faeces, read-out: Drug excretion.
Data set [3] relates to Liver microsome. The data set can be described thus: Drug metabolism in human liver microsomes assessed as oxidative metabolism at 10 uM in presence of 0.4 uM ticlopidine CYP2B6/CYP2C19 inhibitor. It is filed as ADME. In outline:
(§2)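 Pooled human liver microsomes (1 mg/ml, mixed-gender, 50 donors), 10 µM Rh2, 2 mM NADPH and selective inhibitor in 100 mM potassium phosphate pH 7.4; 37°C, 60 min; ice-cold acetonitrile stop; uninhibited controls; duplicates; formation of M1-2, M1-3 and M1-4+M1-5 quantified by LC/ion-trap MSn.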

For data set [4], the system named is Liver microsome. Briefly: Drug metabolism in human liver microsomes assessed as oxidative metabolism at 10 uM in presence of 10 uM ketoconazole CYP3A inhibitor. The format is ADME. Summed up: as §2
Another data set has as its target T2, Cytochrome P450 1B1 (Homo sapiens, UniProt Q16678).
T2 sequence (Q16678 whole entry): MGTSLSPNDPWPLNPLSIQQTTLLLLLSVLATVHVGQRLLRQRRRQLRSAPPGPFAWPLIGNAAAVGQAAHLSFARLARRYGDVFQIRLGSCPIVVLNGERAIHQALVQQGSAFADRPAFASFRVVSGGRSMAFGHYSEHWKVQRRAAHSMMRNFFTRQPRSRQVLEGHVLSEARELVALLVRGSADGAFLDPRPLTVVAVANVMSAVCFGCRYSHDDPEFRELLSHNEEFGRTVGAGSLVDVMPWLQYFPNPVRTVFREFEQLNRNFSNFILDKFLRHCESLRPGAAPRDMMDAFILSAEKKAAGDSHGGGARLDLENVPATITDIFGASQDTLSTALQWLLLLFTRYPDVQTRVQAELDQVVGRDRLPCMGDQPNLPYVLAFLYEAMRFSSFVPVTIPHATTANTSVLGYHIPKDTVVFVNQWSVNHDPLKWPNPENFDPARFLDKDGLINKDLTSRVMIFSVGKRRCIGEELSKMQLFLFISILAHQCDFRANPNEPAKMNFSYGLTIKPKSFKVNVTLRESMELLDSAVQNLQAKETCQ
Briefly: Drug metabolism in human recombinant CYP1B1 mediated oxidative metabolism at 10 uM. The note with it: recombinant enzyme. The format is ADME. In outline: as §1

The next data set concerns the target T3, Cytochrome P450 2C8 (Homo sapiens, UniProt P10632).
T3 sequence (P10632 whole entry): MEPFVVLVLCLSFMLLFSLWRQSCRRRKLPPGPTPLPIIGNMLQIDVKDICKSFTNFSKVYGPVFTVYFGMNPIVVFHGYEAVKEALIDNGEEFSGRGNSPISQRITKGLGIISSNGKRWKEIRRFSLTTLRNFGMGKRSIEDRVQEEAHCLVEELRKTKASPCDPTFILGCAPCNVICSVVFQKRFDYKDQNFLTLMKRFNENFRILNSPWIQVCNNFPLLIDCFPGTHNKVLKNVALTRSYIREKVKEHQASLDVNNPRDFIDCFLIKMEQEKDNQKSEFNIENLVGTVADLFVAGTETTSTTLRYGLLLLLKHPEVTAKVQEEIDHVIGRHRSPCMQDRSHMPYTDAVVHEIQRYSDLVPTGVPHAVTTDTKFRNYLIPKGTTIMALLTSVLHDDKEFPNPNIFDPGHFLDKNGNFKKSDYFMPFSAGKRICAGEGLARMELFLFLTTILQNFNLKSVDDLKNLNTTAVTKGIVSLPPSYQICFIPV
Briefly: Drug metabolism in human recombinant CYP2C8 mediated oxidative metabolism at 10 uM. The format is ADME. The settings on record: recombinant enzyme. In outline: as §1

Data set [5] concerns Liver microsome. Briefly: Drug metabolism in human liver microsomes assessed as oxidative metabolism at 10 uM in presence of 60 uM chlormethiazole CYP2E1 inhibitor. It is filed as ADME. In outline:
as §2

For the next data set, the target named is Cytochrome P450 2D6 (Homo sapiens, UniProt P10635). The data set can be described thus: Drug metabolism in human recombinant CYP2D6 mediated oxidative metabolism at 10 uM. It is filed as ADME. The note with it: recombinant enzyme. In outline:
as §1

Data set [6] relates to Liver microsome. Briefly: Drug metabolism in human liver microsomes assessed as oxidative metabolism at 10 uM in presence of 0.1 uM alpha-naphthoflavone CYP1A2 inhibitor. It is filed as ADME. Summed up: as §2
Data set [7] deals with Liver microsome. Briefly: Drug metabolism in human liver microsomes assessed as oxidative metabolism at 10 uM in presence of 2 uM quinidine CYP2D6 inhibitor. The format is ADME. In outline:
as §2

Chain of Cytochrome P450 2C9 (P11712 whole entry): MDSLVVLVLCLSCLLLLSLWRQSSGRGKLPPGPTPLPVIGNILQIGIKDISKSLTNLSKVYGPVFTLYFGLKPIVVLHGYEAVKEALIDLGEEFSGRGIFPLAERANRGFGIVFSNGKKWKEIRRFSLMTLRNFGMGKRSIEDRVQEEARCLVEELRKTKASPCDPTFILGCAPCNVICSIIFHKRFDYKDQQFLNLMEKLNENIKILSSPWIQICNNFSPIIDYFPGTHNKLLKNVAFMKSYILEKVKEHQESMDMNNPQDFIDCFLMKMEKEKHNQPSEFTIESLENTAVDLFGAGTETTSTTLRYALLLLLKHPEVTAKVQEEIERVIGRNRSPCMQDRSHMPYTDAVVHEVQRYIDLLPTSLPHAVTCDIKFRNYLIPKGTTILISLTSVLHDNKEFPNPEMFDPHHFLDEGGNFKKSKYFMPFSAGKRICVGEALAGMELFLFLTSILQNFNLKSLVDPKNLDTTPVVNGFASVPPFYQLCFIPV
Chain of Cytochrome P450 2D6 (P10635 whole entry): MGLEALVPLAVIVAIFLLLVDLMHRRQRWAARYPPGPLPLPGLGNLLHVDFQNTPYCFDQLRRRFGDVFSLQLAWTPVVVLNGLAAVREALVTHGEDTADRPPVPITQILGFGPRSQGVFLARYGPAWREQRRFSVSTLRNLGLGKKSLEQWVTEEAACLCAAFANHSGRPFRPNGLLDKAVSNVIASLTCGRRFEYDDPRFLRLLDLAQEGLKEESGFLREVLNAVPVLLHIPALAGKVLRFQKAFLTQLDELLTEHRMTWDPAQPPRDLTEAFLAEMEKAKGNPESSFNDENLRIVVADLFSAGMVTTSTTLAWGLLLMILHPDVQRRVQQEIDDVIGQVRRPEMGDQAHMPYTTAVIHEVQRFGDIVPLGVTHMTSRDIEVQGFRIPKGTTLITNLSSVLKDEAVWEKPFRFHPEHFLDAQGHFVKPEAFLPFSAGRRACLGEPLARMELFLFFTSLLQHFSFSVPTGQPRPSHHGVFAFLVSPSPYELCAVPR

Regarding `CC(C)=CCC[C@](C)(O)[C@H]1CC[C@]2(C)[C@@H]1[C@H](O)C[C@@H]1[C@@]3(C)CC[C@H](O[C@@H]4O[C@H](CO)[C@@H](O)[C@H](O)[C@H]4O)C(C)(C)[C@@H]3CC[C@]12C` [GINSENOSIDE RH2], the Drug metabolism entry in data set [1] is given as “metabolite_detected”; on Cytochrome P450 1A2, “metabolite_not_detected”; at Cytochrome P450 2C9, “metabolite_not_detected”; with Liver microsome [3], “metabolite_detected”; with Liver microsome [4], “metabolite_not_detected”; at Cytochrome P450 1B1 it was “metabolite_not_detected”. Moreover, the Drug metabolism result is “metabolite_not_detected” on Cytochrome P450 2C8; “metabolite_detected” in the data set on Liver microsome [5]; “metabolite_not_detected” on Cytochrome P450 2D6; “metabolite_detected” in the data set with Liver microsome [6]; “metabolite_detected” in the data set on Liver microsome [7]. Also, the dose excreted in data set [2] is less than 10%.

The record behind these values is ChEMBL document CHEMBL3525925, “In vitro studies on the oxidative metabolism of 20(s)-ginsenoside Rh2 in human, monkey, dog, rat, and mouse liver microsomes, and human liver s9” (Drug Metab Dispos, 2012).
